E-sel inducer = E-selectin induction on HUVECs | P16581 | HUVEC E-selectin immunofluorescence imaging; normalized: neutral wells 0, TNF-alpha wells 100 | activation, % at 7.58 µM | 260,000 tested, 0.37% active | AID 686992;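 active = mean E-selectin-positive cell signal at least 10% of the positive control, reached in at least 60% of replicates, without over 20% cell loss; inconclusive = no rule given, readout overlaps actives, possibly toxicity-flagged; inactive = the rest, including those meeting only one limit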
Target sequence (P16581 whole entry, looked up): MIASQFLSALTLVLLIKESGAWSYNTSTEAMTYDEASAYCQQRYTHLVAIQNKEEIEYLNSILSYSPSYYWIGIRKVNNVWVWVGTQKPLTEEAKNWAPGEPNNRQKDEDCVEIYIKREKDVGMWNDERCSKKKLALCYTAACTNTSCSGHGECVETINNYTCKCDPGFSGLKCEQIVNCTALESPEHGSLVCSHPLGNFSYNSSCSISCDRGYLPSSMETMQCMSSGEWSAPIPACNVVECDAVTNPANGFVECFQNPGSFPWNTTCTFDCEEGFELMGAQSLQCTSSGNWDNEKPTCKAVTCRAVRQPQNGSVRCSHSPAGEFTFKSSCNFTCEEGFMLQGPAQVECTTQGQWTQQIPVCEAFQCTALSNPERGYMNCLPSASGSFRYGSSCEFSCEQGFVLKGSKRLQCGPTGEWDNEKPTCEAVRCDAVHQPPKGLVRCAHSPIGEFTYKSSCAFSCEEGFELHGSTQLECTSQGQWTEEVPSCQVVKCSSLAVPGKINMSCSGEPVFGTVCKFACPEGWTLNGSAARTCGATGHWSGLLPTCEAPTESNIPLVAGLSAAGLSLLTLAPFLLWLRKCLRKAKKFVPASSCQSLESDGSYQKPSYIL
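Test system: HUVEC; input: 3,000 HUVEC/well; measured by: immunofluorescence imaging; read-out: % PE-positive cells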
rRNA inh HTS = inhibits bacterial ribosomal RNA function over humanized ribosomes; AID 720706; 350,000 tested, 1.6% active; E. coli WT GFP vs humanized-ribosome RFP mutants, fluorescence, 24 h; active compounds read low; DMSO median 0, no signal -100; GFP signal change (wild-type ribosome), % (test concentration not listed);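 active = significant combined selectivity score with lowered wild-type GFP, culture density cut under 30%, mutant RFP and density less affected; inactive = any of these conditions unmet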
miR-122 sensor = miR-122 inhibition in Huh7 cells; Huh7 miR-122 Renilla luciferase sensor, 48 h; neutral wells = 0, positive control = 100; activation (reporter increase), % at 12.5 µM; 340,000 tested, 0.3% active;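 active = mean replicate activation score at least 90 and every replicate individually at or above 90; inconclusive = only one of the two criteria met; inactive = neither criterion met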;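 note: higher luciferase means less miR-122 activity so hits act as miR-122 inhibitors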
Cneo AK release = Cryptococcus neoformans lysis via adenylate kinase release; lysis activity, % at 15 µM; C. neoformans lysis, adenylate kinase release luminescence, 4 h; normalised: neutral wells 0, clomiphene wells 100; 360,000 tested, 0.2% active;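 active = mean lysis activity across replicates of at least 80%, whatever share of replicates individually reach that level; inactive = mean lysis activity below 80%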
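Assay system: C. neoformans cells. Amount: yeast cell density of 5 × 10^6 cells/mL. Technique: AK luminescence. Buffer or medium: YPD. Times: static 4 h at 37 °C with compound, 1 h detection. Dosing: single-point compound dose. Read-out: lysis from increased AK signal.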
DENV2 CPE = protects cells from dengue virus 2 cytopathic effect; DENV2-infected cells, cytopathic effect rescue, plate reader; CPE inhibition, % at 9.99 µM; 350,000 tested, 1.7% active; AID 651640; in the data active = CPE inhibition above about 20%, passing the limit was not always enough; inconclusive = no clear call, values can overlap the other calls; tested in BHK-21 cells;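 note: 0% = median of neutral control wells and 100% = median of positive control wells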
The depositor's hits bear a star; ? = inconclusive; nt = no result shown; ! = a repeat was not active; [ ] = dose if it differs, or a comment. Rows were chosen to be rich in hits. Some 3.1% of all compounds tested hit in one or more screens of this group.

SMILES | E-sel inducer | rRNA inh HTS | miR-122 sensor | Cneo AK release | DENV2 CPE
COC(=O)C1=C(c2ccc(F)cc2OCc2ccccc2)C[C@@H]2CC[C@H]1N2C(=O)N1CCCCC1 | 0 | -2 | -5 | -1 | -11
CC(=O)N1C[C@@H]2N[C@H](C1)C2c1ccccc1 (some centres undefined) | nt | 0 | nt | nt | nt
COC(=O)C1=C(c2ccc(OC(F)(F)F)cc2)C[C@@H]2CC[C@H]1N2C(=O)N1CCC(O)CC1 | 0 | 2 | nt | -1 | 13
O=C1CNC[C@H]2[C@@H](c3ccc(Br)cc3)[C@@H](CO)N12 | nt | -1 | nt | nt | -11
Cc1ccccc1S(=O)(=O)N1[C@@H]2c3ccc(-c4cccnc4)c(=O)n3C[C@H]1[C@H](CO)[C@H]2C(=O)O | 0 | 3 | -1[16.7 µM] | -2 | 1
CN=C1CN(O)C(c2ccccc2)c2cc(Cl)ccc2N1 (centres undefined) | 0 | 0 | 111* | 1 | 1
CC(=O)N1C2CN(C)CC1C2c1ccc(Br)cc1 (centres undefined) | nt | -3 | nt | nt | nt
COC(=O)C1=C(c2cc3ccccc3s2)C[C@@H]2CC[C@H]1N2C(=O)NCc1ccccc1 | 0 | -22 | -5 | 1 | 117*
CNc1ccc2oc(C[C@H]3O[C@@]4(CC[C@H]3C)O[C@H]([C@H](C)C(=O)c3ccc[nH]3)[C@H](C)C[C@H]4C)nc2c1C(=O)O | 1 | nt | -23 | -2 | 43*
COc1cc2c(cc1OC)CN(c1ccc([N+](=O)[O-])c(C(F)(F)F)c1)CC2 | 0 | -19* | nt | nt | -3
COc1ccc(C(CC(=O)c2ccc3c(c2)OCO3)c2c(O)c3ccccc3oc2=O)cc1OC (centres undefined) | 0 | -30* | 1 | -1 | -1
COC(=O)[C@H]1[C@H](CO)[C@H]2Cn3c(ccc(-c4cccc(OC)c4)c3=O)[C@@H]1N2C(=O)c1cnccn1 | 0 | -1 | 3[16.7 µM] | 0 | 19
CC(C)C(=O)NC(Oc1ccccc1Cl)C(Cl)(Cl)Cl (centres undefined) | 7 | -14* | -3 | 0 | -2
CC(=O)N1CC(=O)Nc2ccc(Cl)cc2C1c1ccccc1 (centres undefined) | nt | 12 | -8 | 1 | 0
C=C[C@@H]1C2=CCOC(=O)C2=CO[C@H]1O[C@@H]1O[C@H](CO)[C@@H](O)[C@H](O)[C@H]1O | 0 | 2 | -2 | 1 | 23*
CCOC(=O)C1(CCOc2ccccc2)CCN(C2Cc3ccccc3C2)CC1 | nt | -20 | nt | nt | -1
COC(=O)[C@H]1[C@H](CO)[C@H]2Cn3c(ccc(-c4ccccc4F)c3=O)[C@@H]1N2 | 0 | 2 | nt | -3 | -1
CC=Cc1ccc2n(c1=O)C[C@H]1[C@H](CO)[C@@H](C(=O)OC)[C@@H]2N1CC1CCOCC1 (mixture of isomers) | 0 | 1 | nt | -1 | -6
COc1ccc(CCNCc2cccn2C)cc1OC | 0 | 3 | -1 | 0 | 69*
CCCCC(=O)N/N=C/c1c(O)n(Cc2ccc(F)cc2)c(=O)[nH]c1=O | ? | -27* | nt | nt | -5
CCC(=NCCN1CCOCC1)c1c(O)n(C2CCCCC2)c(=O)[nH]c1=O | 30* | 6 | nt | nt | -1
COC(=O)C1=C(c2ccc(F)cc2OCc2ccccc2)C[C@@H]2CC[C@H]1N2C(=O)N1CCC(O)(c2ccc(Cl)cc2)CC1 | 0 | 2 | -4 | -1 | 77*
O=C([C@H]1N[C@H]2c3cccc(=O)n3C[C@H]2[C@@H]1CO)N1CCCCC1 | nt | 2 | nt | nt | nt
C[C@]12CC[C@@H](O)CC1=CCC1C2CC[C@@]2(C)C1CC[C@@H]2N (some centres undefined) | 1 | -4 | 7 | -2 | -9
O=C(Cc1ccccc1)N1CCCCN2[C@@H](CO)[C@H](c3ccc(C#CC4(O)CCCC4)cc3)[C@@H]2C1 | 0 | -2 | 3[16.7 µM] | -1 | -11
COc1ccc2c(c1)C13CCN4CC5=CCOC6CC(=O)N2C1C6C5CC43 (centres undefined) | nt | nt | 2 | -1 | 71*
O=C1CNC[C@@H]2[C@H](c3ccc(Br)cc3)[C@@H](CO)N12 | 0 | 3 | nt | nt | ?
C/C(=C\c1ccc(N(C)C)cc1)[N+](=O)[O-] | nt | -5 | 3 | nt | 3
CN1C[C@@H]2N[C@H](C1)C2c1ccc(Br)cc1 (some centres undefined) | nt | 1 | nt | nt | nt

Source: PubChem BioAssay (Broad Institute)
